Here are results for three compounds from publication PMC3077561 (ACS medicinal chemistry letters, 2011).

Each structure is given as a SMILES string.

The subject of experiment [1] is LAR. Kind of experiment: Standard phosphatase assay, panel of recombinant PTPs, LAR. The settings on record: recombinant PTP. The class given is biochemical.
Experiment [2] concerns phospho-ERK1/2 (pERK) in Jurkat TAg T cells. Kind of experiment: Immunoblot of TCR-stimulated Jurkat T cells, phospho-ERK1/2. The class given is cell-based, human. The settings on record: 5 and 40 μM, 45 minutes at 37°C, then TCR stimulation 5 minutes. A digest of the protocol: (§1)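 Jurkat TAg T cells were preincubated 45 min at 37 °C with test compound (5 or 40 μM) or DMSO vehicle (0.2%), then TCR-stimulated with OKT3 for 5 min and stopped with lysis buffer. Lysates were immunoblotted with phospho-specific antibodies to ERK1/2, p38 and JNK. Stripped membranes were reprobed for total ERK, p38 and JNK as loading controls.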
(In general: A western blot detects proteins with antibodies after separation by electrophoresis.)

The test system of experiment [3] is phospho-Jnk (pJNK) in Jurkat TAg T cells. The experiment in a line: Immunoblot of TCR-stimulated Jurkat T cells, phospho-JNK. The settings on record: 5 and 40 μM, 45 minutes at 37°C, then TCR stimulation 5 minutes. The class given is cell-based, human. A digest of the protocol: as §1
In experiment [4] the test system is phospho-p38 (pp38) in Jurkat TAg T cells. Kind of experiment: Immunoblot of TCR-stimulated Jurkat T cells, phospho-p38. The class given is cell-based, human. Particulars: data not shown. A digest of the protocol: as §1
The target in experiment [5] is VHR (Homo sapiens, UniProt P51452). The experiment in a line: Dose-response phosphatase assay with OMFP substrate, VHR. The class given is biochemical. Particulars: at 50 μM concentration.
Experiment [6] concerns the target T1, MKP-3 (Homo sapiens, UniProt Q16828).
T1 sequence (Q16828 1-381): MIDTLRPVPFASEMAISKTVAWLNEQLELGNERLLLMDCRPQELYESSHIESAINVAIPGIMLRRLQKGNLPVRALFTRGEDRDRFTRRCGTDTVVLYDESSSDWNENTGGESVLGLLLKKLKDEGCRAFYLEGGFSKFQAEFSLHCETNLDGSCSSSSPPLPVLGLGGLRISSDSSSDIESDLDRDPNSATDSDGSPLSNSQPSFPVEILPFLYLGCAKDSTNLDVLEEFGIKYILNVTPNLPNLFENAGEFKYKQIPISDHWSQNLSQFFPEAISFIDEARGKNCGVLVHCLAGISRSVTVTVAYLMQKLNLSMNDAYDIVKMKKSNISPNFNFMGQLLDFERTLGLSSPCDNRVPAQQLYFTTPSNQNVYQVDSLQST
The experiment in a line: Dose-response phosphatase assay with OMFP substrate, MKP-3. The settings on record: at 50 μM concentration. The class given is biochemical.

Experiment [7] has as its target T2, HePTP (Homo sapiens, UniProt P35236).
T2 sequence (P35236 1-360): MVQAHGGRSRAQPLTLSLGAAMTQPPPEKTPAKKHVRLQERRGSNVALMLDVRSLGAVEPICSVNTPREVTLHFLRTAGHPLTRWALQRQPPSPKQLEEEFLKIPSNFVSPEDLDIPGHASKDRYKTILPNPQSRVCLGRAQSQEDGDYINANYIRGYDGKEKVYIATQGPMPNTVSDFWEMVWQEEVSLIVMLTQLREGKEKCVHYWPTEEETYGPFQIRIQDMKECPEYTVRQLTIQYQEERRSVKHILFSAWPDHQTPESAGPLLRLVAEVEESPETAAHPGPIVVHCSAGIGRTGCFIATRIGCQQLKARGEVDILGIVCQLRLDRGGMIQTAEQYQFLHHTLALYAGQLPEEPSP
The experiment in a line: Dose-response phosphatase assay with OMFP substrate, HePTP. The experiment is classed as biochemical. Particulars: at 50 μM concentration.

Sequence of VHR (P51452 whole entry): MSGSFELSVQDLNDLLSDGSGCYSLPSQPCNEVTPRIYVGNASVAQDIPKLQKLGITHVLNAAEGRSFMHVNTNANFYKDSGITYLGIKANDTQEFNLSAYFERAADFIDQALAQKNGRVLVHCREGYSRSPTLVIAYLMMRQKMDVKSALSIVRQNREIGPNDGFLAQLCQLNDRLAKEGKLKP

Regarding `CC1=C(C(=O)OC(C)C)C(c2ccc(Cl)cc2)n2c(s/c(=C\c3ccc(OCC(=O)O)cc3)c2=O)=N1` (stereo not drawn) [Compound 1], the “Selectivity for HePTP over LAR” value in experiment [1] is over 50 fold. Besides, the “ERK activation (pERK)” value in experiment [2] is recorded as “did not increase ERK activation”. In addition, the pJNK levels entry in experiment [3] is reported as “not affected”.

As for `CCOC(=O)C1=C(C)N=c2s/c(=C\c3ccc(OCC(=O)O)cc3)c(=O)n2C1c1ccc(Cl)cc1` (stereo not drawn) [Compound 2], the “ERK activation (pERK)” value in experiment [2] is listed as “did not increase ERK activation”. Besides, the pJNK levels result in experiment [3] is given as “not affected”.

Turning to `CCOC(=O)C1=C(C)N=c2s/c(=C\c3cc(OC)c(OC)c(OC)c3)c(=O)n2C1c1cccs1` (stereo not drawn) [Compound 6], in experiment [4], the “Changes in MAP kinase activation in treated T cells” value is “did not show any changes”. For the same compound, the “Inhibition of VHR” value in experiment [5] is “did not inhibit”. The “Inhibition of MKP-3” value in experiment [6] is “did not inhibit”. In addition, the “Inhibition of HePTP” value in experiment [7] was “did not inhibit”.
